Reference: paper PMC5931369 (Nature chemical biology, 2018)
Where “and” joins values, the source holds several entries; their conditions need not be identical. Equal entries are not always repeated. Entries after “also recorded” stand apart in the source; their conditions may differ.

Key:
[1] = test system: 765>dRet^M955T flies; assay: wing venation assay; assay type: in vivo, Drosophila
Procedure, shortened: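 UAS-dRetM955T;765-gal4/SM5tub-gal80-TM6B flies were crossed with w– or Lk6−/+ to give 765>dRetM955T or 765>dRetM955T,Lk6−/+ progeny. Progeny were reared for 13 days at 25°C on medium with or without compound (0.1% final DMSO). Adult wings were scored blind for abnormal venation. The assay was repeated twice.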

[2] = test system: dRet^M955T-expressing wing cells; assay: in vivo cell migration assay in developing wing discs; parameters: species or system Drosophila; settings: for EMT and migration/invasion of dRet^M955T-expressing wing cells: ptc>dRet^M955T wing discs; for effect of reduced Lk6 on suppression of ptc>dRet^M955T cell migration: ptc>dRet^M955T,Lk6^−/+ wing discs, 1 400 µM, 4 200 µM, 9 100 µM, 10 100 µM
Procedure, shortened: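 Third-instar larvae were dissected to collect developing wing discs. Discs were fixed in 4% paraformaldehyde in PBS and whole-mounted. GFP-labelled dRetM955T-expressing cells were examined by confocal microscopy. Phospho-Src was immunostained with rabbit anti-Src(pY418).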

[3] = test system: ptc>dRet^M955T flies with or without kinase heterozygous mutations; assay type: in vivo, Drosophila; settings: 23°C
[4] = test system: ptc>dRet^M955T flies; assay: rescue-from-lethality assay in ptc>dRet^M955T flies; assay type: in vivo, Drosophila; settings: drug food, 25°C; for rescue of ptc>dRet^M955T flies to adulthood (% viability): optimal dose
Procedure, shortened: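 ptc-gal4,UAS-GFP;UAS-dRetM955T/SM5tub-gal80-TM6B flies were crossed with w−. Embryos were raised for 13 days at 25°C on semi-defined medium carrying compound added from DMSO, 0.1% final. Flies were randomised. % viability = empty pupal cases ÷ total pupal cases. The assay was repeated twice.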

[5] = pharmacokinetics assay in mice; assay type: in vivo, mouse
Procedure, shortened: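 Male ICR mice (6 weeks) received a single oral dose of 20 mg/kg. Plasma drug concentrations were measured at 0.25, 0.5, 1, 2, 4, 8, 10 and 24 h after dosing.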

[6] = target: MKNK1 (Homo sapiens, UniProt Q9BUB5); assay: Kd measurement; assay type: binding
MKNK1, sequence (Q9BUB5 whole entry): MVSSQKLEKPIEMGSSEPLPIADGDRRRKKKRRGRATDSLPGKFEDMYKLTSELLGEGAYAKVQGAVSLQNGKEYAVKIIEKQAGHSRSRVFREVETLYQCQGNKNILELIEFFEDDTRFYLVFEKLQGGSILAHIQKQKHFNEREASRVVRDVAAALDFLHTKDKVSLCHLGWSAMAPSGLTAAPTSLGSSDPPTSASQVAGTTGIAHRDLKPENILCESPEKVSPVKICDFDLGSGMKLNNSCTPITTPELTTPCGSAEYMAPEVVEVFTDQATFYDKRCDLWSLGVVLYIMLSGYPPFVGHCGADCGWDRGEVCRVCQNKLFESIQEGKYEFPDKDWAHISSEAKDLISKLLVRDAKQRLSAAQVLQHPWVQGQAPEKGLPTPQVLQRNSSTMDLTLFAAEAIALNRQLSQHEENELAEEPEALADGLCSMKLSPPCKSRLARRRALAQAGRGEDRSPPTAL
Procedure, shortened: (§1)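 Competition binding assay: kinases expressed on phage and captured on beads through immobilised active-site-directed ligands. Test compound is premixed with kinase and scored for its ability to compete for the immobilised ligand. An 11-point series, 30,000 to 0.5 nM in 3-fold dilutions, is used for each compound–kinase pair. Kd is fitted by the Hill equation with slope fixed at -1 and averaged over two replicates.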

[7] = target: BRAF (Homo sapiens, UniProt P15056); assay: Kd measurement; assay type: binding; settings: cell-free in vitro
BRAF, sequence (P15056 whole entry): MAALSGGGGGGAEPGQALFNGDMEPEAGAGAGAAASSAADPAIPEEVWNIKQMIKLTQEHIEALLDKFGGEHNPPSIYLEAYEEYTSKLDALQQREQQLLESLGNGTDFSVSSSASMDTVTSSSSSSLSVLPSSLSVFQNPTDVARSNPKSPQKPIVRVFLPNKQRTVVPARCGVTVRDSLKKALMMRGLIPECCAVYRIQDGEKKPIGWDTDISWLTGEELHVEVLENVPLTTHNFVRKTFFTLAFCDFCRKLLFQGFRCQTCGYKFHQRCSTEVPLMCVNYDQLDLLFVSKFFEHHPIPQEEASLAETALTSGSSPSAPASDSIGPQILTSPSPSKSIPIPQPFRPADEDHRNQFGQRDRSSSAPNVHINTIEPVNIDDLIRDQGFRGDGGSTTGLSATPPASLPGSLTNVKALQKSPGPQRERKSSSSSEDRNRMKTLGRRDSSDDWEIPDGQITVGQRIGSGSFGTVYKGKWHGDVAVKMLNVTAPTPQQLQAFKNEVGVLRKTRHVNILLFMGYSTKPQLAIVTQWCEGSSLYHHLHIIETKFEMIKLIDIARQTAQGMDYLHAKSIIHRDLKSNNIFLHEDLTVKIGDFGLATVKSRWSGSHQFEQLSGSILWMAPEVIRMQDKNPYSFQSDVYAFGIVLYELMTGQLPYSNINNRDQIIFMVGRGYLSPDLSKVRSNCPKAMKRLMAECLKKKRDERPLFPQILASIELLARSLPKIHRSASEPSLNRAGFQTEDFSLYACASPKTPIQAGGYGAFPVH
Procedure, shortened: as §1

[8] = test system: TT human MTC cells; assay: soft agar colony formation assay; assay type: cell-based; settings: three weeks, compared with sorafenib and 4
Procedure, shortened: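 TT cells were cultured in 0.3% agar with or without test compound for three weeks. Colony formation efficiency = number of growing colonies ÷ cells seeded. The assay was repeated twice.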

[9] = test system: TT cells; assay: TT cell xenograft assay in nude mice; assay type: in vivo, mouse
Procedure, shortened: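 Forty female nude mice (6 weeks) received subcutaneous TT cells. At ~120 mm3 tumour volume they were randomised into four arms. Each arm was dosed orally five days per week with vehicle or 10 mg/kg/day compound. Vehicle: Cremophor EL/ethanol (1:1) diluted 4-fold with water.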

[10] = test system: MZ-CRC-1 human MTC cells; assay: signaling pathway activity analysis; assay type: cell-based; settings: MZ-CRC-1 cells, 1 µM, 1 hour
Procedure, shortened: (§2)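 MZ-CRC-1 or TT medullary thyroid carcinoma cells were exposed for 1 hour to vehicle (0.1% DMSO) or 1 µM test compound. Cells were harvested and immunoblotted for pMEK, total MEK, pERK1/2, total ERK1/2 and pS6.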

[11] = test system: TT human MTC cells; assay: signaling pathway activity analysis; assay type: cell-based; settings: 1 µM, 1 hour
Procedure, shortened: as §2

[12] = toleration assay; assay type: in vivo, mouse
Procedure, shortened: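 Five female athymic nude mice (6 weeks) received escalating oral doses from 0.1 mg/kg/day up to 160 mg/kg/day.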

[13] = target: RET (Homo sapiens, UniProt P07949); assay: Kd measurement; assay type: binding
RET, sequence (P07949 29-1114): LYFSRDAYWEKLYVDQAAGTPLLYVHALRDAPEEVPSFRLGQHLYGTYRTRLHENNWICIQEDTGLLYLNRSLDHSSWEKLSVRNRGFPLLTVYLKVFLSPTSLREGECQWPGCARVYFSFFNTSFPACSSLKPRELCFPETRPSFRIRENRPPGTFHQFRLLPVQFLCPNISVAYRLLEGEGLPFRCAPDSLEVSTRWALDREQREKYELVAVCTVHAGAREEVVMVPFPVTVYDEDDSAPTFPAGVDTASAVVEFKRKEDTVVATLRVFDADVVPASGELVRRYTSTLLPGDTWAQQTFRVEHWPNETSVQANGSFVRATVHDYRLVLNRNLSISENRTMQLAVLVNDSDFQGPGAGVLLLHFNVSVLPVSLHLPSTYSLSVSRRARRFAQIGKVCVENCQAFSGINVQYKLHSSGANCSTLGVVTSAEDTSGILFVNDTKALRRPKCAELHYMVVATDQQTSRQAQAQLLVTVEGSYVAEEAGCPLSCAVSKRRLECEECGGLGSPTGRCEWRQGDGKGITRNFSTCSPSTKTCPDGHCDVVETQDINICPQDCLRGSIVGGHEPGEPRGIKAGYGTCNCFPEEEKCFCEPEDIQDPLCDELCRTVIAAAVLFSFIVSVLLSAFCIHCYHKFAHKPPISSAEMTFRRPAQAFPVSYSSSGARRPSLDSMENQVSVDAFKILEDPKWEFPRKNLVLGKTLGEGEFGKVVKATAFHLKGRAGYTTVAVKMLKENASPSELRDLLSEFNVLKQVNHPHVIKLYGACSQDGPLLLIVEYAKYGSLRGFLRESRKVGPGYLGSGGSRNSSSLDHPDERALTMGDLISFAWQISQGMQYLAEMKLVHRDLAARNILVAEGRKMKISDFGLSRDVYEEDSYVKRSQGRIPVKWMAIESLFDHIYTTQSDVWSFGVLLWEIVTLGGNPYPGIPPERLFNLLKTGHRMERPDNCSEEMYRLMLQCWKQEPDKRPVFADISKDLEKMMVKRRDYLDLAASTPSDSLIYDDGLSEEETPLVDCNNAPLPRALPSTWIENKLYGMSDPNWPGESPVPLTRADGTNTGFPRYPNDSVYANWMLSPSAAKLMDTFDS
Procedure, shortened: as §1

[14] = test system: BRAF in HCT-116 and LOVO cells; assay: RAF transactivation assay in human cancer cell lines; assay type: cell-based; settings: two cancer cell lines (HCT-116, LOVO), 1 hour
Procedure, shortened: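 HCT-116 cells are kept in DMEM and LOVO cells in DMEM/F12, each with 10% FBS, 2 mM glutamine and antibiotics. Cells are seeded, then treated with test compound for 1 hour after 24 hours. Lysates are BCA-normalised, run on 4–15% gradient SDS-PAGE and immunoblotted for pMEK, pERK1/2 and total MEK.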

[15] = test system: non-oncogenic w^− flies; assay: whole body toxicity in control, non-transformed flies; assay type: in vivo, Drosophila; settings: fed to control
[16] = higher doses that rescued ptc>dRet^M955T viability
[17] = low dose, 10 µM final food concentration, 765>dRet^M955T larvae

In the case of `CNC(=O)c1cc(Oc2ccc(NC(=O)Nc3cc(C(F)(F)F)ccc3F)cc2)ccn1` [compound 4, 4-(4-(3-(2-fluoro-5-(trifluoromethyl)phenyl)ureido)phenoxy)-N-methylpicolinamide], the ectopic wing venation [1, 16] is reported as “did not promote ectopic wing venation”, the ectopic wing venation [1, 17] is reported as “stimulated significant excess wing vein material” and the “EMT and migration/invasion of dRet^M955T-expressing wing cells” value (shortened to “EMT and migration/invasion”) [2] is reported as “as effective as sorafenib in suppressing EMT and invasion”. The “effect of reduced Lk6 on suppression of ptc>dRet^M955T cell migration” value (shortened to “effect of reduced Lk6”) [2] was “reversed suppression”, the “viability of ptc>dRet^M955T flies” value ([3]; kinase-proficient control flies) was ~ 50% and 50% and the “survival to adulthood of ptc>dRet^M955T,Lk6^−/+ flies” value ([3]; one functional allele of Lk6 removed) was 0%. The “viability of ptc>dRet^M955T,phl^−/+ flies” value ([3]; phl (RAF ortholog) heterozygous) was 96% and the “rescue of ptc>dRet^M955T viability, in words” value (from here on “rescue … in words”) ([4]; listed as LS1-15) was “more effective than sorafenib”.
In the case of `CC(=O)Nc1cccc(-n2c(=O)n(C3CC3)c(=O)c3c(Nc4ccc(I)cc4F)n(C)c(=O)c(C)c32)c1` [trametinib, reference compound], the ectopic wing venation ([1]; 1 µM, 765>dRet^M955T adults) is reported as “strongly suppressed ectopic venation”, the “wing defects (enhanced wing venation, poor wing structure)” value ([1]; 765>dRet^M955T,Lk6^−/+ flies) is reported as “suppressed” and the “rescue … in words” value [4] is reported as “only moderate”.
For `CNC(=O)c1cc(Oc2ccc(NC(=O)Nc3cc(C(F)(C(F)(F)F)C(F)(F)F)ccc3F)cc2)ccn1` [compound 10, 4-(4-(3-(2-fluoro-5-(perfluoropropan-2-yl)phenyl)ureido)phenoxy)-N-methylpicolinamide], the “treatment-related clinical signs following dosing” value ([5]; 20 mg/kg orally, male ICR mice) was “No treatment-related clinical signs were observed”, the “concentration in blood plasma” value ([5]; 20 mg/kg p.o., male ICR mice) was “approximately 10 µM” and the half-life ([5]; male, ICR, mouse, plasma, po, 20 mg/kg) was 5.6 h. For the same compound, the “in vitro MKNK1 binding relative to sorafenib” value [6] was “only a small decrease”, the ectopic wing venation ([1]; at any dose) was “failed to promote ectopic wing venation” and the “BRAF binding compared to sorafenib and 4” value [7] was “reduced BRAF binding”. For the same compound, the “colony formation of TT cells in soft agar” value [8] was “strongly suppressed”, the “partial or complete responses, share of dosed mice” value ([9]; 10 mg/kg/day p.o. five days per week, day 30, female nude mice) was 75% and the “growth of established TT tumors” value ([9]; 10 mg/kg/day p.o. five days per week, subcutaneous xenograft, nude mice) was “far more potently than sorafenib or cabozantinib”. The “body weight of dosed mice” value ([9]; 10 mg/kg/day p.o., after 30 days) was “no effect; also recorded: did not affect body weight”, the RAS pathway signaling [10] was “strongly inhibited” and the RAS pathway signaling [11] was “strongly inhibited”. The “effect of reduced Lk6” value [2] was “not affected”, the “signs of clinical distress (weight loss, discharges, morbidity)” value ([12]; female athymic nude mice, oral dose escalated from 0.1 up to 160 mg/kg/day) was “no such signs were observed” and the “toxic effects after oral dosing” value ([12]; single oral dose of 160 mg/kg) was “did not cause detectable toxic effects”. For the same compound, the “RET binding relative to sorafenib” value [13] was “weaker RET binding”, the “drug concentration required to transactivate BRAF relative to sorafenib” value [14] was ~ 30 fold and the “rescue … in words” value [4] was “strongly improved”. The “rescue of ptc>dRet^M955T flies to adulthood (% viability)” value [4] was 84%.
In the case of `CNC(=O)c1cc(Oc2ccc(NC(=O)c3ccc(Cl)c(C(F)(F)F)c3)cc2)ccn1` [compound 6, 4-(4-(4-chloro-3-(trifluoromethyl)benzamido)phenoxy)-N-methylpicolinamide], the whole body toxicity [15] is reported as “toxic” and the “EMT and migration/invasion” value [2] is reported as “enhanced cell migration”.
With `CNC(=O)c1cc(Oc2ccc(NC(=O)Nc3cc(C)ccc3F)cc2)ccn1` [compound 8, 4-(4-(3-(2-fluoro-5-methylphenyl)ureido)phenoxy)-N-methylpicolinamide] the “rescue … in words” value [4] was “reduced rescue” and the “rescue … in words” value ([4]; listed as APS4-35-1) was “poor whole animal activity”.
In the case of “N-methyl-4-(4-(3-(3-(trifluoromethyl)phenyl)ureido)phenoxy)picolinamide [sorafenib, reference compound]”, the ectopic wing venation [1, 16] is reported as “did not promote ectopic wing venation”, the ectopic wing venation [1, 17] is reported as “stimulated significant excess wing vein material” and the “EMT and migration/invasion” value [2] is reported as “suppressed both EMT and migration”. For the same compound, the “effect of reduced Lk6” value [2] was “reversed suppression”, the “rescue … in words” value [4] was “only moderate” and the “rescue of ptc>dRet^M955T flies to adulthood (% viability)” value [4] was ~ 5% and 5%.
With `CNC(=O)c1cc(Oc2ccc(NC(=O)Nc3cc(C(F)F)ccc3F)cc2)ccn1` [compound 7, 4-(4-(3-(5-(difluoromethyl)-2-fluorophenyl)ureido)phenoxy)-N-methylpicolinamide] the “rescue … in words” value [4] was “reduced rescue” and the “rescue … in words” value ([4]; listed as APS4-54) was “poor whole animal activity”.
In the case of `CNC(=O)c1cc(Oc2ccc(NC(=O)Nc3cccc(C(F)(F)F)c3)cc2)ccn1` [LS1-11-2, N-methyl-4-(4-(3-(3-(trifluoromethyl)phenyl)ureido)phenoxy)picolinamide], the “rescue … in words” value [4] is reported as “reduced survival”.
For `CNC(=O)c1cc(Oc2ccc(NC(=O)Nc3cc(C(F)(F)F)ccc3F)c(F)c2)ccn1` [compound 5, 4-(3-fluoro-4-(3-(2-fluoro-5-(trifluoromethyl)phenyl)ureido)phenoxy)-N-methylpicolinamide], the “EMT and migration/invasion” value [2] was “as effective as sorafenib in suppressing EMT and invasion” and the “rescue … in words” value [4] was “more effective than sorafenib”.
For `CNC(=O)c1cc(Oc2ccc(NC(=O)Nc3ccc(Cl)c(C(F)(F)F)c3)c(F)c2)ccn1` [regorafenib, 4-(4-(3-(4-chloro-3-(trifluoromethyl)phenyl)ureido)-3-fluorophenoxy)-N-methylpicolinamide, reference compound], the “rescue … in words” value [4] was “only moderate”.
For `CNC(=O)c1cc(Oc2ccc(NC(=O)Nc3cc(C(F)(F)C(F)(F)F)ccc3F)cc2)ccn1` [compound 9, 4-(4-(3-(2-fluoro-5-(perfluoroethyl)phenyl)ureido)phenoxy)-N-methylpicolinamide], the “in vitro MKNK1 binding relative to sorafenib” value [6] was “significantly reduced”, the ectopic wing venation ([1]; at any dose) was “failed to promote ectopic wing venation” and the “BRAF binding compared to sorafenib and 4” value [7] was “reduced BRAF binding”. For the same compound, the “colony formation of TT cells in soft agar” value [8] was “strongly suppressed”, the “effect of reduced Lk6” value [2] was “not affected” and the “rescue … in words” value [4] was “strongly improved”.
